This note sets out measurements from ChEMBL document CHEMBL5042517, “Discovery, X-ray Crystallography, and Anti-inflammatory Activity of Bromodomain-containing Protein 4 (BRD4) BD1 Inhibitors Targeting a Distinct New Binding Site” (J Med Chem, 2022).

SMILES strings stand for the structures. pIC50: −log10 of the molar value. Activity calls are given as the source filed them.

Data set [1] in a line: Cmax in rat at 10 mg/kg, iv. Details: route intravenous, dose 10 mg/kg. It counts as ADME, organism-based. Conditions: in vivo.
Data set [2] in a line: Antiinflammatory activity in human SAEC assessed as inhibition of Poly(I:C) induced CIG5 expression pretreated for 24 hrs followed by Poly(I:C) addition for 4 hrs by qRT-PCR analysis. It is filed as functional, cell-based. Summed up: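 Poly(I:C) 10 μg/mL then added for 4 h. CIG5 or IL-6 mRNA measured by qRT-PCR (ΔΔCt, PPIA normalized). IC50 from a four-parameter fit, mean ± SD of three independent runs.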
In general terms: Quantitative PCR measures a nucleic acid by following its amplification.

The target of data set [3] is Bromodomain-containing protein 2 (Homo sapiens, UniProt P25440). Nature of the data set: Binding affinity BRD2 BD2 (unknown origin) incubated for 1 hr by TR-FRET assay. Summed up: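 Commercial TR-FRET kit with recombinant BRD2 bromodomain. Inhibitor at 0.01 nM–100 μM, 1 h at room temperature. Excitation 340 nm; 670/620 nm emission ratio read with 100 μs delay. IC50 from a four-parameter fit, mean of three runs.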
Chain of Bromodomain-containing protein 2 (P25440 whole entry): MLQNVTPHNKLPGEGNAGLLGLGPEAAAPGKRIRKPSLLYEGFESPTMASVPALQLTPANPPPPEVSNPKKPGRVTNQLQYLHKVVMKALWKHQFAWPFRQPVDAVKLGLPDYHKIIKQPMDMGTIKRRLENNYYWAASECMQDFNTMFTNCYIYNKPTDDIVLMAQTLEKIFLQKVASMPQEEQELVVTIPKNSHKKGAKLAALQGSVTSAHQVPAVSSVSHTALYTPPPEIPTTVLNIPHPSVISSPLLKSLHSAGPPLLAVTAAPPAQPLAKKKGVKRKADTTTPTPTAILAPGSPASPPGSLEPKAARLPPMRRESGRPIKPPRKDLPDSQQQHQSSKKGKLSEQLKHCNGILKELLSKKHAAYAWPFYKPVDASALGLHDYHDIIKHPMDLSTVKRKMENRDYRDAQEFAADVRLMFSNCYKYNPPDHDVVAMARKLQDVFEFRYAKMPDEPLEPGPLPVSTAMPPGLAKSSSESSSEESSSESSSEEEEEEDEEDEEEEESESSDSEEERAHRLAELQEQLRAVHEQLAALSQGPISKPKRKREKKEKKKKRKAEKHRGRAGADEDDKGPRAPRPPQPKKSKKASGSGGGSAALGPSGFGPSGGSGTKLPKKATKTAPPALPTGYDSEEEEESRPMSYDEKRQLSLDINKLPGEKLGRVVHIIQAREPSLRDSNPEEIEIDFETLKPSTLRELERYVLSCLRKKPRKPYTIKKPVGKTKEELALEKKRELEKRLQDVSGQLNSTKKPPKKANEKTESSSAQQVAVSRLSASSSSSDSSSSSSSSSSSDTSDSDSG
(In general: In TR-FRET formats the signal depends on donor and acceptor labels being close together.)

Data set [4] addresses Bromodomain-containing protein 3 (Homo sapiens, UniProt Q15059). Nature of the data set: Binding affinity BRD3 BD2 (unknown origin) incubated for 1 hr by TR-FRET assay.
Data set [5] concerns the target T1, Bromodomain-containing protein 4 (Homo sapiens, UniProt O60885). As to the kind of experiment: Binding affinity to wild type human BRD4 BD2 (349 to 461 residues) expressed in bacterial competent cells assessed as increase in thermal stability by thermal shift assay.
The nature of data set [6]: Half life in rat at 10 mg/kg, iv. The conditions noted are these: in vivo. It is filed as ADME, organism-based.
A short description of data set [7]: Volume of distribution at steady state in rat at 20 mg/kg, po. It is filed as ADME, organism-based. Conditions: in vivo.
The nature of data set [8]: Volume of distribution at steady state in rat at 10 mg/kg, iv. The conditions noted are these: in vivo, read-out: Vdss. It is filed as ADME, organism-based.
Data set [9] has as its system Mus musculus. Nature of the data set: Antiinflammatory activity in C57BL/6 mouse model of poly(I:C)-induced acute airway inflammation assessed as inhibition of neutrophilic inflammation around small sized airways at 10 mg/kg, po administered 1 day prior to poly(I:C) stimulation by H and E staining based analysis. It counts as functional. The arrangement: scale not given: the % may be the effect or the level left.

Data set [10] deals with Mus musculus. Nature of the data set: Antiinflammatory activity in C57BL/6 mouse model of poly(I:C)-induced acute airway inflammation assessed as decrease in CIG5 gene expression in lung tissue at 10 mg/kg, po administered 1 day prior to poly(I:C) stimulation. It is filed as functional, organism-based.
Data set [11] relates to Mus musculus. As to the kind of experiment: Antiinflammatory activity in C57BL/6 mouse model of poly(I:C)-induced acute airway inflammation assessed as decrease in ISG54 gene expression in lung tissue at 10 mg/kg, po administered 1 day prior to poly(I:C) stimulation. It is filed as functional, organism-based.
The target in data set [12] is T1, Bromodomain-containing protein 4.
Data set [13] has the same target. The source holds these as a separate data set.
For data set [14] the target is unchanged. The source holds these as a separate data set.
The target is the same in data set [15]. The source holds these as a separate data set.
Data set [16] has the same target. This is another data set of the same source.
Data set [17] has the same target. The source holds these as a separate data set.
Data set [18] shares this target. This is another data set of the same source.
Data set [19] relates to Bromodomain-containing protein 4 (Homo sapiens), O60885 [E151A].
Data set [20] has the same test system. This is another data set of the same source.
For data set [21] the test system is unchanged. This is another data set of the same source.
Data set [22] has the same test system. This is another data set of the same source.

Chain of Bromodomain-containing protein 3 (Q15059 whole entry, the tested form may be a part): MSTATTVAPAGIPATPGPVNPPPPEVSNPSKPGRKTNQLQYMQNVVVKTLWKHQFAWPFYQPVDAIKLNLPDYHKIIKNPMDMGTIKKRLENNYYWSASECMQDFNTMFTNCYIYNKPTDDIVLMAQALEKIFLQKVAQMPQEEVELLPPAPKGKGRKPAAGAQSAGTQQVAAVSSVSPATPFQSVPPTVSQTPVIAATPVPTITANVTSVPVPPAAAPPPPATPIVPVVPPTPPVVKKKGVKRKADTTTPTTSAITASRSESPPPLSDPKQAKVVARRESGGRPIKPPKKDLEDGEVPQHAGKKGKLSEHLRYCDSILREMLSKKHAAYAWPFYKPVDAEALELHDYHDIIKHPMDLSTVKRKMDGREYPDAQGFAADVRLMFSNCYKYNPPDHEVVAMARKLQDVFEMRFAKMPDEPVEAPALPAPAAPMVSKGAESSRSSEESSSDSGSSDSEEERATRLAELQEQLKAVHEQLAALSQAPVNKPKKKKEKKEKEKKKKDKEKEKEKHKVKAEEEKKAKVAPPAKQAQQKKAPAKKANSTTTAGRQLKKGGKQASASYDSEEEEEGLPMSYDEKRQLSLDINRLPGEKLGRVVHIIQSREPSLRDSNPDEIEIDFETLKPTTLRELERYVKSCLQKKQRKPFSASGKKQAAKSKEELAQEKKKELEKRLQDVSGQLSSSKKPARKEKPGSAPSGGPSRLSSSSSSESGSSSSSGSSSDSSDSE

As usually defined, the Cmax is the peak of the concentration-time curve. A word on the pIC50: it is the IC50 on a negative log10 scale, so that one unit is a factor of ten. As a reminder, the half-life is the time needed for the level to fall by half in the phase considered. The ΔTm is the change in melting temperature against a reference sample. In [1], `O=C(Nc1ccc(C(F)(F)F)cc1)Nc1ccc(S(=O)(=O)N2CCC[C@H]2CN2CCOCC2)cc1` registered a Cmax of 1920 ng/mL. The pIC50 is 6.70 in [2], 5.88 in data set [3] and 5.70 in data set [4]. Also, the result (in data set [5]; in the data set on Mus musculus [10]) was inactive. Moreover, the half-life in data set [6] is 2.5 h. In data set [7], this compound registered a Vdss of 170 L/kg. For the same compound, the Vd in [8] turned out to be 16 L/kg. Further, in the data set with Mus musculus [9], the Activity was 100%. Besides, the outcome in the data set with Mus musculus [11] was Active. For the same compound, the ΔTm was found to be 6.6 °C in [12]; 0.7 °C in [13]; 13.3 °C in data set [14]; 0.6 °C in data set [15]; 1.1 °C in data set [16]; 0.7 °C in data set [17]. For the same compound, the ΔTm is 0.6 °C in data set [18]; 0.7 °C in data set [19]; 0.5 °C in data set [20]; 0.1 °C in [21]; 0.4 °C in data set [22].
